Test results: PubChem BioAssay
The source made the active and inactive calls.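 Rule for the calls, unless noted: active = viability at or below 30% in both replicate assays; inconclusive = viability at or below 30% in just one of the two assays; inactive = the rest.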

Experiments:
[1] = reducers of endogenous Her2 protein level, primary screen, SKBR3 breast tumor cells, AlphaScreen, ATP viability (AID 461;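 active = Her2 level under about 52% in both replicate screens, with viability over 70% of control, limit read from the data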;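 for Her2 level: lower value means less Her2 protein in the cells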;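 for viability: percent of carrier control wells set as 100% viability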); conditions: 18-24 h, measured here: SKBR3 viability, ATP luminescence, at 10 µM
[2] = molecular target: Receptor tyrosine-protein kinase erbB-2 (Homo sapiens) (UniProt P04626); test: as above; conditions: 18-24 h, at 10 µM, stronger effect = lower value
[3] = SK-BR-3 cell growth inhibitors, pilot screen, 24 h, human (AID 572;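 active = viability at or below 10% of carrier control in both of two separate runs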;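 note: compound exposure lasted between 18 and 24 h rather than exactly 24 h; 100% = carrier-treated control wells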); conditions: SK-BR-3 viability, CellTiter-Glo luminescence, at 10 µM, stronger effect = lower value
[4] = HUVEC growth inhibition – cell-based, human, primary screen (AID 575); conditions: HUVEC proliferation, CellTiter-Glo luminescence, 72 h; at 10 µM; stronger effect = lower value;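 note: 100% = median of untreated cell wells with 0.1% DMSO on each plate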
Outline: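 Timing: 72 h treatment at 37 °C; material: HUVEC primary cells; technique: CellTiter-Glo luminescence measuring cellular ATP; controls: vehicle and MePR control wells; measure: percent of median DMSO-control luminescence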

[5] = growth inhibitors of H69AR lung tumor, primary screen, human, duplicate replicates (AID 580;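 active = viability at or under a set limit in both replicates, limit being median viability minus 3 SD, cut at about 48% in these data, passing the limit was not always enough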;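 note: 100% = mean luminescence of untreated wells and 0% = no signal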); conditions: H69AR lung tumor cells viability, ATP luminescence, 72 h; at 10 µM; stronger effect = lower value
[6] = reversal of MRP1-mediated doxorubicin resistance, pilot screen, H69AR cells, doxorubicin co-treatment (AID 601;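 active = viability loss from added drug above about 55%, and viability with drug at most 40%, in both replicates, limit read from the data, passing the limit was not always enough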); conditions: CellTiter-Glo, 72 h, at 10 µM; for differential viability (reversal): stronger effect = higher value
[7] = 384-well plate pilot, post-Golgi transport modulator project, inhibition of yeast transport mutant growth (AID 636; in the data active = inhibition above about 31%); conditions: absorbance 615 nm, about 18 h, stronger effect = higher value
[8] = growth suppression of yeast trafficking mutant, preliminary HTS, modulators of trafficking downstream of Golgi apparatus project, 1536-format plate, OD 615 nm (AID 637; in the data active = inhibition above about 30%); conditions: yeast transport mutant growth, absorbance 615 nm, 18 h; stronger effect = higher value
[9] = H69AR cells + 2 uM doxorubicin, measured here: viability with 2 uM doxorubicin, stronger effect = lower value
[10] = H69AR cells, compound alone cytotoxicity

Sequence of Receptor tyrosine-protein kinase erbB-2 (Homo sapiens) (P04626 whole entry, looked up): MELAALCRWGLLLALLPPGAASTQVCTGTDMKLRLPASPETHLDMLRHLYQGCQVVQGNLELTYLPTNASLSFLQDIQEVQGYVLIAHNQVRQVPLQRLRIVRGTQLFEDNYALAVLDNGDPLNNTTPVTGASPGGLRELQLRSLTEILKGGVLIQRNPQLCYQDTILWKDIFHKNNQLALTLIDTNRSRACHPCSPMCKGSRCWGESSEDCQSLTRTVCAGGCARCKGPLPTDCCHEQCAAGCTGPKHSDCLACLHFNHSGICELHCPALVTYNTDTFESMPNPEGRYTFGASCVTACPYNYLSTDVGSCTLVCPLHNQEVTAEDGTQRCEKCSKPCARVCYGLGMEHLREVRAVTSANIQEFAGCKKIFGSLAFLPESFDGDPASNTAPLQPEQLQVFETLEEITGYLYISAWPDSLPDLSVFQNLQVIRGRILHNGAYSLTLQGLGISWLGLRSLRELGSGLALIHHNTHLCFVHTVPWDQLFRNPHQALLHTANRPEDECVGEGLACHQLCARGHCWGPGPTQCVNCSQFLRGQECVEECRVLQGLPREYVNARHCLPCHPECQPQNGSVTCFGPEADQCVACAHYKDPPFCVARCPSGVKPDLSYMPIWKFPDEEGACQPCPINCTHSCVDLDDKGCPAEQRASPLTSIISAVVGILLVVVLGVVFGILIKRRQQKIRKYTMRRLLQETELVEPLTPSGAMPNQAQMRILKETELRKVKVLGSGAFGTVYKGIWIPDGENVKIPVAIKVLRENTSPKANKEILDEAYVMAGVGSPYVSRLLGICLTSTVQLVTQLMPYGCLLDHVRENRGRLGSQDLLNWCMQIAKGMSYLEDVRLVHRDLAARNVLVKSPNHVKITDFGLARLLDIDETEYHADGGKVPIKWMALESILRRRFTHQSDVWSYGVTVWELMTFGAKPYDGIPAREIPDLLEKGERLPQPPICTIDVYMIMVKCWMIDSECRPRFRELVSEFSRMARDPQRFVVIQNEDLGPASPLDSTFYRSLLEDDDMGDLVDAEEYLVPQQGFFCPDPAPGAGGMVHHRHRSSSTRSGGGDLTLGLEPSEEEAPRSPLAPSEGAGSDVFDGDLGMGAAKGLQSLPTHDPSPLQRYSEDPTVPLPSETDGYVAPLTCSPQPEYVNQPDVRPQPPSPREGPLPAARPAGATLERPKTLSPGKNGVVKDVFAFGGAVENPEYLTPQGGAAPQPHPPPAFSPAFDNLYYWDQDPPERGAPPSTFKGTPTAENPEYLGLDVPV

Structure (SMILES) | viability [1] [%] | Her2 level [2] | viability [3] | viability [4] | viability [5] | differential viability (reversal) ([6]; H69AR cells + 2 uM doxorubicin) | viability [6, 9] [%] | viability [6, 10] [%] | inhibition [7] | inhibition [8]
O=c1cc(-c2ccccc2)[nH]c2nc3ccccc3n12 | 90.5 | 60.5% (inactive) | 90.5% (inactive) | 35.5% (inactive) | 9.48% (active) | -49.3% (inactive) | 58.8 | 9.48 | -2.76% (inactive) | -2.73% (inactive)
N#CCCNCC1(c2ccccc2)CCCC1 | 96 | 94% (inactive) | 96% (inactive) | 106% (inactive) | 102% (inactive) | 12.9% (inactive) | 89.4 | 102 | 2.97% (inactive) | -4.13% (inactive)
CC(C)C(NC(=O)c1ccco1)C(=O)NCC(c1ccco1)N1CCCCC1 (stereo not given) | 96.5 | 94.5% (inactive) | 96.5% (inactive) | 94.8% (inactive) | 93.9% (inactive) | 18.1% (inactive) | 75.8 | 93.9 | -2.97% (inactive) | -0.32% (inactive)
CCOC(=O)c1c(C)[nH]c(C=Nc2ccccc2)c1O | 94 | 91.5% (inactive) | 94% (inactive) | 106% (inactive) | 101% (inactive) | 10.2% (inactive) | 90.8 | 101 | -4.13% (inactive) | 11.4% (inactive)
CN(C)c1ccc(CNn2cnnc2)cc1 | 104 | 88.5% (inactive) | 104% (inactive) | 95.8% (inactive) | 100% (inactive) | -4.28% (inactive) | 105 | 100 | -4.08% (inactive) | 0.67% (inactive)
CCC1CCCCN1C(=O)Cn1c(C(=O)OC)cc2sc(Cl)cc21 (stereo not given) | 76.5 | 103% (inactive) | 76.5% (inactive) | 89.2% (inactive) | 71.4% (inactive) | -17% (inactive) | 88.4 | 71.4 | -0.64% (inactive) | -0.67% (inactive)
OC1C[N+]2(CCCCC2)C1 | 98 | 82% (inactive) | 98% (inactive) | 99.6% (inactive) | 109% (inactive) | 13% (inactive) | 95.6 | 109 | -4.8% (inactive) | -3.23% (inactive)
O=C(NCC1CCCO1)C1CCCN(Cc2cnn(-c3ccccc3)c2-n2cccc2)C1 (stereo not given) | 83.5 | 124% (inactive) | 83.5% (inactive) | 83.4% (inactive) | 85.2% (inactive) | 40.7% (inactive) | 44.5 | 85.2 | -1.45% (inactive) | -8.33% (inactive)
Cc1ccc2cc(C(c3nnnn3CC3CCCO3)N3CCCC4(CCCCC4)C3)c(=O)[nH]c2c1 (stereo not given) | 107 | 92.5% (inactive) | 107% (inactive) | 97.9% (inactive) | 85.1% (inactive) | -8.48% (inactive) | 93.6 | 85.1 | -7.27% (inactive) | 0% (inactive)
CCCC(=O)Nc1ccc(NC(=O)C2CC2)cn1 | 108 | 112% (inactive) | 108% (inactive) | 105% (inactive) | 102% (inactive) | 6.95% (inactive) | 95.4 | 102 | -1.73% (inactive) | 5% (inactive)
CC1=C(C(=O)NC2CCC(C)CC2)C2(CCC(C)CC2)OC1=O (stereo not given) | 112 | 84% (inactive) | 112% (inactive) | 96.2% (inactive) | 90.4% (inactive) | -3.75% (inactive) | 94.1 | 90.4 | -2.27% (inactive) | -5.25% (inactive)
CCOC(=O)c1ccc(N2C(=O)CC(N(C)CCc3ccc(OC)c(OC)c3)C2=O)cc1 (stereo not given) | 102 | 123% (inactive) | 102% (inactive) | 101% (inactive) | 96.8% (inactive) | 12.1% (inactive) | 84.7 | 96.8 | -2.73% (inactive) | -8.83% (inactive)
CC1CCN(Cc2ccc(-c3nn[nH]n3)cc2)CC1 | 116 | 86.5% (inactive) | 116% (inactive) | 99.6% (inactive) | 95% (inactive) | 0.33% (inactive) | 94.7 | 95 | 1.04% (inactive) | 30% (active)
CS(=O)(=O)N1CCCC(C(=O)NCc2ccccc2Cl)C1 (stereo not given) | 99 | 89% (inactive) | 99% (inactive) | 107% (inactive) | 86.5% (inactive) | -4.79% (inactive) | 91.3 | 86.5 | -1.3% (inactive) | -0.95% (inactive)
CCn1c(=O)cc(OCC(=O)NC2CCCCC2)c2ccccc21 | 86 | 98.5% (inactive) | 86% (inactive) | 91.5% (inactive) | 87% (inactive) | 9.56% (inactive) | 77.5 | 87 | -0.77% (inactive) | 0% (inactive)
CC1CCN(C(=O)CSc2nnc(-c3ccc(S(=O)(=O)N4CCOCC4)cc3)n2C)CC1 | 108 | 109% (inactive) | 108% (inactive) | 93.7% (inactive) | 88.3% (inactive) | -4.8% (inactive) | 93.1 | 88.3 | -4.4% (inactive) | -2.62% (inactive)
CC(C)C(=O)Nc1cccc(NC(=O)c2cccnc2)c1 | 102 | 98.5% (inactive) | 102% (inactive) | 107% (inactive) | 97.9% (inactive) | -1.67% (inactive) | 99.6 | 97.9 | -2.63% (inactive) | 4.1% (inactive)
O=C(CSc1nnc(CNC(=O)c2c(F)cccc2Cl)o1)c1ccccc1 | 94.5 | 107% (inactive) | 94.5% (inactive) | 112% (inactive) | 92.1% (inactive) | -1.57% (inactive) | 93.7 | 92.1 | 0.38% (inactive) | -0.67% (inactive)
COC(=O)c1ccc2ncccc2c1 | 110 | 131% (inactive) | 110% (inactive) | 111% (inactive) | 107% (inactive) | 7.81% (inactive) | 98.8 | 107 | -1.32% (inactive) | 7.7% (inactive)
Cc1ccc(-c2noc(CCC(=O)NC3CCCc4ccccc43)n2)cc1 (stereo not given) | 75 | 85.5% (inactive) | 75% (inactive) | 83.6% (inactive) | 92.5% (inactive) | 6.05% (inactive) | 86.4 | 92.5 | -4.87% (inactive) | -4.67% (inactive)
Oc1ccccc1C1=Nc2nc3ccccc3n2C(c2ccccc2)C1 (stereo not given) | 75.5 | 86.5% (inactive) | 75.5% (inactive) | 103% (inactive) | 65% (inactive) | -12.7% (inactive) | 77.7 | 65 | -7.24% (inactive) | -1.15% (inactive)
c1ccc(-c2nnc(-c3ccco3)n2-c2ccccc2)cc1 | 81.5 | 78% (inactive) | 81.5% (inactive) | 87% (inactive) | 88.1% (inactive) | -10.6% (inactive) | 98.6 | 88.1 | -6.08% (inactive) | 3.61% (inactive)
CCn1nnc(NC(=O)c2cc3ccccc3o2)n1 | 103 | 103% (inactive) | 103% (inactive) | 97.2% (inactive) | 101% (inactive) | 11.5% (inactive) | 90 | 101 | -4.19% (inactive) | -9% (inactive)
COc1ccc(-n2c(SCc3ccc(C#N)cc3)nnc2-c2ccccn2)cc1 | 82.5 | 91.5% (inactive) | 82.5% (inactive) | 120% (inactive) | 96.3% (inactive) | 11.2% (inactive) | 85 | 96.3 | -7.16% (inactive) | -5.56% (inactive)
O=C1c2ccccc2C(=O)N1CC(O)Cn1nnc2ccccc21 (stereo not given) | 120 | 108% (inactive) | 120% (inactive) | 90.9% (inactive) | 95.9% (inactive) | 4.44% (inactive) | 91.5 | 95.9 | -3.07% (inactive) | -3.71% (inactive)
NC1=NC(c2ccc(Cl)cc2)n2c(nc3ccccc32)N1 (stereo not given) | 96 | 86% (inactive) | 96% (inactive) | 84.9% (inactive) | 78.4% (inactive) | -10.8% (inactive) | 89.3 | 78.4 | -5.13% (inactive) | -0.73% (inactive)
Cc1cc(C)n(-c2nnc(C)n2/N=C/c2ccccc2F)n1 | 94 | 89% (inactive) | 94% (inactive) | 110% (inactive) | 98.3% (inactive) | 13.3% (inactive) | 84.9 | 98.3 | -7.07% (inactive) | 4.59% (inactive)
COc1ccc(C(=O)NCc2ccccc2OC)cc1 | 110 | 100% (inactive) | 110% (inactive) | 93.8% (inactive) | 105% (inactive) | 9.52% (inactive) | 95.8 | 105 | -6.58% (inactive) | -3.17% (inactive)
CCOC(=O)CSc1nc(N)c2c3c(sc2n1)CCCC3 | 104 | 96.5% (inactive) | 104% (inactive) | 78.7% (inactive) | 89.3% (inactive) | 0.02% (inactive) | 89.3 | 89.3 | 0.8% (inactive) | 2.58% (inactive)
